Tests used:
[1] = Cytotoxicity against mouse RAW264.7 cells assessed as cell survival up to 100 uM by MTT assay; assay type: cell-based; conditions: read-out: Survival
Summary of the method: (§1)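 RAW 264.7 macrophages were screened by MTT before the LPS-induced NO assay to rule out cytotoxicity. Concentrations went up to 100 μM, including 50 μM, and the read-out was percent cell survival. All experiments were run in triplicate.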

RAW264.7 = test: Antiinflammatory activity in mouse RAW264.7 cells assessed as inhibition of LPS-induced nitric oxide production after 18 hrs by Griess assay; assay type: functional, cell-based; conditions: RAW264.7, 18 h
Summary of the method: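 LPS-stimulated RAW 264.7 macrophages. Cell viability was first checked by MTT at concentrations up to 100 μM, so that NO inhibition could be separated from cytotoxicity. N-monomethyl-L-arginine served as positive control. Each experiment was run in triplicate. IC50 is given as mean ± SD of three independent experiments.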

[2] = Cytotoxicity against mouse RAW264.7 cells assessed as cell survival at 50 uM by MTT assay; assay type: cell-based; conditions: read-out: Survival; summary of the method: as §1

Structure (SMILES)	viability [1] [%]	IC50 (RAW264.7) [µM]	viability at 50 µM [2] [%]
O=C1C=CC[C@H](C[C@@H]2C[C@H](O)C[C@H](/C=C/c3ccccc3)O2)O1	> 90	4.2	–
CC(=O)O[C@H](C[C@@H](O)C[C@H](O)/C=C/c1ccccc1)C[C@@H]1OC(=O)C=C[C@@H]1O	> 90	27.6	–
CC(=O)O[C@@H](C/C=C1/C=CC(=O)O1)C[C@@H](O)C[C@H](O)/C=C/c1ccccc1	> 90	3.4	–
CC(=O)O[C@H](C[C@@H](O)C[C@H](O)/C=C/c1ccccc1)C[C@H]1CC=CC(=O)O1	> 90	> 50	–
CC(=O)O[C@H](C[C@@H](O)C/C=C1/C=CC(=O)O1)C[C@H](O)/C=C/c1ccccc1	> 90	7.5	–
O=C1C=CC[C@H](C[C@H](O)C[C@@H](O)C[C@H](O)/C=C/c2ccccc2)O1	> 90	3.2	–
CC(=O)O[C@H](C[C@@H](O)C[C@@H]1OC(=O)C=C[C@@H]1O)C[C@H](O)/C=C/c1ccccc1	–	–	< 15
CC(=O)O[C@H](C[C@@H](O)C[C@H]1CC=CC(=O)O1)C[C@H](O)/C=C/c1ccccc1	–	> 50	–
O=C1C=C[C@H](O)[C@H](C[C@H](O)C[C@@H](O)C[C@H](O)/C=C/c2ccccc2)O1	> 90	13.8	–
CC(=O)O[C@H](C[C@H](C[C@H](O)/C=C/c1ccccc1)OC(C)=O)C[C@H]1CC=CC(=O)O1	–	> 50	–
CNC(=N)NCCC[C@H](N)C(=O)O [TILARGININE]	–	45	–

Reference: ChEMBL document CHEMBL3785060, “Nitric Oxide Inhibitory Activity and Absolute Configurations of Arylalkenyl α,β-Unsaturated δ/γ-Lactones from Cryptocarya concinna” (J Nat Prod, 2016)
